Results taken from ChEMBL document CHEMBL1147105, “In vitro and in vivo activities of PD 0305970 and PD 0326448, new bacterial gyrase/topoisomerase inhibitors with potent antibacterial activities versus multidrug-resistant gram-positive and fastidious organism groups” (2007).
Converted amounts (≈) assume the structure as drawn.

Assays:
Enterococcus faecium [1] = test: Antibacterial activity against VanA-resistant Enterococcus faecium; format: functional
Method in brief: (§1)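 Broth microdilution MIC per CLSI guidelines, incubated at 35°C. Cation-adjusted Mueller-Hinton broth for nonfastidious organisms and staphylococci. Streptococci tested in the same broth with 3% lysed horse blood. Anaerobes tested in supplemented Brucella broth inside an anaerobe chamber (5% CO2, 5% H2, 90% N2), read after 48 h. Strains were mainly recent clinical isolates with confirmed identity.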

Enterococcus faecium [2] = test: Antibacterial activity against VanB-resistant Enterococcus faecium; format: functional; method in brief: as §1
Corynebacterium jeikeium = test: Antibacterial activity against Corynebacterium jeikeium; format: functional
Method in brief: (§2)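 Broth microdilution MIC following CLSI guidelines, in cation-adjusted Mueller-Hinton broth containing 3% lysed horse blood, incubated at 35°C. Clinical isolates with identity confirmed. Reported as MIC range, MIC50 and MIC90.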

Corynebacterium sp. = test: Antibacterial activity against Corynebacterium sp.; format: functional; method in brief: as §2
Haemophilus influenzae = test: Antibacterial activity against beta-lactamase positive Haemophilus influenzae; format: functional
Method in brief: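 Broth microdilution MIC following CLSI guidelines, in Haemophilus test medium at 35°C.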

Legionella pneumophila = test: Antibacterial activity against Legionella pneumophila; format: functional
Method in brief: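 Broth microdilution MIC per CLSI guidelines, run in buffered yeast extract α-ketoglutarate broth at 35°C and read after 48 h.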

Moraxella catarrhalis [3] = test: Antibacterial activity against beta-lactamase negative Moraxella catarrhalis; format: functional
Moraxella catarrhalis [4] = test: Antibacterial activity against beta-lactamase positive Moraxella catarrhalis; format: functional
Neisseria gonorrhoeae = test: Antibacterial activity against Neisseria gonorrhoeae; format: functional
Method in brief: (§3)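 MIC by broth microdilution in gonococcal broth, incubated at 35°C in 5% CO2. Reported as MIC range, MIC50 and MIC90.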

Escherichia coli = test: Antibacterial activity against Escherichia coli; format: functional
Method in brief: (§4)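 Broth microdilution MIC following CLSI guidelines, in cation-adjusted Mueller-Hinton broth, incubated at 35°C. Recent clinical isolates and reference strains, with identity confirmed by automated and standard microbiological methods. Results reported as MIC range, MIC50 and MIC90.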

Klebsiella oxytoca = test: Antibacterial activity against Klebsiella oxytoca; format: functional; method in brief: as §4
Klebsiella pneumoniae = test: Antibacterial activity against beta-lactamase positive Klebsiella pneumoniae; format: functional
Method in brief: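 MIC by CLSI broth microdilution for nonfastidious organisms, in cation-adjusted Mueller-Hinton broth incubated at 35°C.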

Morganella morganii = test: Antibacterial activity against Morganella morganii; format: functional; method in brief: as §4
Proteus vulgaris = test: Antibacterial activity against Proteus vulgaris; format: functional; method in brief: as §4
Salmonella typhimurium = test: Antibacterial activity against Salmonella enterica serovar Typhimurium; format: functional, Salmonella enterica subsp. enterica serovar Typhimurium; method in brief: as §4
Shigella dysenteriae = test: Antibacterial activity against Shigella dysenteriae; format: functional
Shigella sonnei = test: Antibacterial activity against Shigella sonnei; format: functional; method in brief: as §4
Acinetobacter sp. = test: Antibacterial activity against Acinetobacter sp.; format: functional; method in brief: as §4
Burkholderia cepacia = test: Antibacterial activity against Burkholderia cepacia; format: functional; method in brief: as §4
Pseudomonas aeruginosa = test: Antibacterial activity against Pseudomonas aeruginosa; format: functional; method in brief: as §4
[5] = system: Peptostreptococcus anaerobius; test: Antibacterial activity against Peptostreptococcus anaerobius; format: functional
Method in brief: (§5)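 Anaerobic broth microdilution MIC following CLSI guidelines, in supplemented Brucella broth. Run in an anaerobe chamber under 5% CO2, 5% H2 and 90% N2 at 35°C, and read after 48 h. Reported as MIC range, MIC50 and MIC90.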

[6] = system: Peptoniphilus asaccharolyticus; test: Antibacterial activity against Peptostreptococcus asaccharolyticus; format: functional; method in brief: as §5
Finegoldia magna = test: Antibacterial activity against Peptostreptococcus magnus; format: functional; method in brief: as §5
Streptococcus pyogenes = test: Antibacterial activity against Streptococcus pyogenes; format: functional
Method in brief: (§6)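 Broth microdilution MIC following CLSI guidelines, in cation-adjusted Mueller-Hinton broth with 3% lysed horse blood. Plates incubated at 35°C. Clinical isolates and reference strains, with identity confirmed by standard microbiological methods.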

Fusobacterium nucleatum = test: Antibacterial activity against Fusobacterium nucleatum; format: functional; method in brief: as §5
Clostridioides difficile = test: Antibacterial activity against Clostridium difficile; format: functional; method in brief: as §5
Bacteroides fragilis = test: Antibacterial activity against Bacteroides fragilis; format: functional; method in brief: as §5
Bacteroides ovatus = test: Antibacterial activity against Bacteroides ovatus; format: functional; method in brief: as §5
Staphylococcus aureus = test: Antibacterial activity against oxacillin and levofloxacin-resistant Staphylococcus aureus; format: functional; method in brief: as §1
[7] = system: Staphylococcus epidermidis; test: Antibacterial activity against oxacillin-resistant Staphylococcus epidermidis; format: functional; method in brief: as §1
[8] = system: Staphylococcus saprophyticus; test: Antibacterial activity against Staphylococcus saprophyticus; format: functional; method in brief: as §4
Staphylococcus warneri = test: Antibacterial activity against Staphylococcus warneri; format: functional; method in brief: as §4
Streptococcus pneumoniae [9] = test: Antibacterial activity against penicillin-susceptible Streptococcus pneumoniae; format: functional; method in brief: as §1
Streptococcus pneumoniae [10] = test: Antibacterial activity against penicillin-intermediate resistant Streptococcus pneumoniae; format: functional; method in brief: as §1
Streptococcus pneumoniae [11] = test: Antibacterial activity against levofloxacin-resistant Streptococcus pneumoniae; format: functional; method in brief: as §1
Enterococcus faecalis = test: Antibacterial activity against VanA-resistant Enterococcus faecalis; format: functional; method in brief: as §1
Anaerococcus prevotii = test: Antibacterial activity against Peptostreptococcus prevotii; format: functional; method in brief: as §5
Hoylesella oralis = test: Antibacterial activity against Prevotella oralis; format: functional; method in brief: as §5
Prevotella sp. = test: Antibacterial activity against Prevotella sp.; format: functional; method in brief: as §5
Cutibacterium acnes = test: Antibacterial activity against Propionibacterium acnes; format: functional
Neisseria meningitidis = test: Antibacterial activity against Neisseria meningitidis; format: functional; method in brief: as §3
Streptococcus salivarius = test: Antibacterial activity against Streptococcus salivarius; format: functional; method in brief: as §6
Streptococcus viridans = test: Antibacterial activity against Streptococcus viridans; format: functional; method in brief: as §6
Salmonella enteritidis = test: Antibacterial activity against Salmonella enterica serovar Enteritidis; format: functional, Salmonella enterica subsp. enterica serovar Enteritidis; method in brief: as §4
[12] = system: Parabacteroides distasonis; test: Antimicrobial activity against Bacteroides distasonis; format: functional
Method in brief: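 Anaerobic broth microdilution MIC following CLSI guidelines, in supplemented Brucella broth. Incubated at 35°C in a chamber under 5% CO2, 5% H2 and 90% N2. Read after 48 h.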

C[C@H]1NCc2cc(-c3ccc4c(=O)c(C(=O)O)cn(C5CC5)c4c3OC(F)F)ccc21 [GARENOXACIN]
MIC50 (Enterococcus faecium [1]): 8 µg/mL (≈ 18.8 µM)
MIC90 (Enterococcus faecium [1]): 16 µg/mL (≈ 37.5 µM)
MIC (Enterococcus faecium [2]): 4 µg/mL (≈ 9.38 µM)
MIC50 (Corynebacterium jeikeium): 0.25 µg/mL (≈ 0.586 µM)
MIC90 (Corynebacterium jeikeium): 0.25 µg/mL (≈ 0.586 µM)
MIC50 (Corynebacterium sp.): 0.25 µg/mL (≈ 0.586 µM)
MIC90 (Corynebacterium sp.): 64 µg/mL (≈ 150 µM)
MIC50 (Haemophilus influenzae): 0.015 µg/mL (≈ 0.0352 µM)
MIC90 (Haemophilus influenzae): 0.03 µg/mL (≈ 0.0704 µM)
MIC50 (Legionella pneumophila): 0.002 µg/mL (≈ 0.00469 µM)
MIC90 (Legionella pneumophila): 0.008 µg/mL (≈ 0.0188 µM)
MIC50 (Moraxella catarrhalis [3]): 0.03 µg/mL (≈ 0.0704 µM)
MIC90 (Moraxella catarrhalis [3]): 0.03 µg/mL (≈ 0.0704 µM)
MIC50 (Moraxella catarrhalis [4]): 0.06 µg/mL (≈ 0.141 µM)
MIC90 (Moraxella catarrhalis [4]): 0.06 µg/mL (≈ 0.141 µM)
MIC50 (Neisseria gonorrhoeae): 0.004 µg/mL (≈ 0.00938 µM)
MIC90 (Neisseria gonorrhoeae): 0.004 µg/mL (≈ 0.00938 µM)
MIC50 (Escherichia coli): 0.06 µg/mL (≈ 0.141 µM)
MIC90 (Escherichia coli): 1 µg/mL (≈ 2.35 µM)
MIC50 (Klebsiella oxytoca): 0.125 µg/mL (≈ 0.293 µM)
MIC90 (Klebsiella oxytoca): 2 µg/mL (≈ 4.69 µM)
MIC50 (Klebsiella pneumoniae): 1 µg/mL (≈ 2.35 µM)
MIC90 (Klebsiella pneumoniae): 64 µg/mL (≈ 150 µM)
MIC50 (Morganella morganii): 2 µg/mL (≈ 4.69 µM)
MIC90 (Morganella morganii): 32 µg/mL (≈ 75 µM)
MIC (Proteus vulgaris): 0.25 µg/mL (≈ 0.586 µM)
MIC50 (Salmonella typhimurium): 0.03 µg/mL (≈ 0.0704 µM)
MIC90 (Salmonella typhimurium): 0.125 µg/mL (≈ 0.293 µM)
MIC50 (Shigella dysenteriae): 0.03 µg/mL (≈ 0.0704 µM)
MIC90 (Shigella dysenteriae): 0.125 µg/mL (≈ 0.293 µM)
MIC50 (Shigella sonnei): 0.03 µg/mL (≈ 0.0704 µM)
MIC90 (Shigella sonnei): 0.125 µg/mL (≈ 0.293 µM)
MIC50 (Acinetobacter sp.): 0.125 µg/mL (≈ 0.293 µM)
MIC90 (Acinetobacter sp.): 16 µg/mL (≈ 37.5 µM)
MIC50 (Burkholderia cepacia): 32 µg/mL (≈ 75 µM)
MIC90 (Burkholderia cepacia): > 64 µg/mL
MIC50 (Pseudomonas aeruginosa): 2 µg/mL (≈ 4.69 µM)
MIC90 (Pseudomonas aeruginosa): > 64 µg/mL
MIC [5]: 0.015 µg/mL (≈ 0.0352 µM)
MIC [6]: 0.015 µg/mL (≈ 0.0352 µM)
MIC (Finegoldia magna): 0.015 µg/mL (≈ 0.0352 µM)
MIC50 (Streptococcus pyogenes): 0.125 µg/mL (≈ 0.293 µM)
MIC90 (Streptococcus pyogenes): 0.25 µg/mL (≈ 0.586 µM)
MIC (Fusobacterium nucleatum): 0.125 µg/mL (≈ 0.293 µM)
MIC50 (Clostridioides difficile): 0.5 µg/mL (≈ 1.17 µM)
MIC90 (Clostridioides difficile): 1 µg/mL (≈ 2.35 µM)
MIC50 (Bacteroides fragilis): 0.5 µg/mL (≈ 1.17 µM)
MIC90 (Bacteroides fragilis): 2 µg/mL (≈ 4.69 µM)
MIC50 (Bacteroides ovatus): 2 µg/mL (≈ 4.69 µM)
MIC90 (Bacteroides ovatus): 4 µg/mL (≈ 9.38 µM)
MIC50 (Staphylococcus aureus): 2 µg/mL (≈ 4.69 µM)
MIC90 (Staphylococcus aureus): 4 µg/mL (≈ 9.38 µM)
MIC50 [7]: 2 µg/mL (≈ 4.69 µM)
MIC90 [7]: 32 µg/mL (≈ 75 µM)
MIC50 [8]: 0.03 µg/mL (≈ 0.0704 µM)
MIC90 [8]: 0.06 µg/mL (≈ 0.141 µM)
MIC (Staphylococcus warneri): 0.03 µg/mL (≈ 0.0704 µM)
MIC50 (Streptococcus pneumoniae [9]): 0.125 µg/mL (≈ 0.293 µM)
MIC90 (Streptococcus pneumoniae [9]): 0.125 µg/mL (≈ 0.293 µM)
MIC50 (Streptococcus pneumoniae [10]): 0.25 µg/mL (≈ 0.586 µM)
MIC90 (Streptococcus pneumoniae [10]): 0.25 µg/mL (≈ 0.586 µM)
MIC50 (Streptococcus pneumoniae [11]): 1 µg/mL (≈ 2.35 µM)
MIC90 (Streptococcus pneumoniae [11]): 2 µg/mL (≈ 4.69 µM)
MIC (Enterococcus faecalis): 2 µg/mL (≈ 4.69 µM)
MIC (Anaerococcus prevotii): 0.015 µg/mL (≈ 0.0352 µM)
MIC50 (Hoylesella oralis): 0.25 µg/mL (≈ 0.586 µM)
MIC90 (Hoylesella oralis): 1 µg/mL (≈ 2.35 µM)
MIC50 (Prevotella sp.): 0.25 µg/mL (≈ 0.586 µM)
MIC90 (Prevotella sp.): 1 µg/mL (≈ 2.35 µM)
MIC50 (Cutibacterium acnes): 1 µg/mL (≈ 2.35 µM)
MIC90 (Cutibacterium acnes): 2 µg/mL (≈ 4.69 µM)
MIC50 (Neisseria meningitidis): 0.004 µg/mL (≈ 0.00938 µM)
MIC90 (Neisseria meningitidis): 0.004 µg/mL (≈ 0.00938 µM)
MIC50 (Streptococcus salivarius): 0.125 µg/mL (≈ 0.293 µM)
MIC90 (Streptococcus salivarius): 0.25 µg/mL (≈ 0.586 µM)
MIC50 (Streptococcus viridans): 0.125 µg/mL (≈ 0.293 µM)
MIC90 (Streptococcus viridans): 0.25 µg/mL (≈ 0.586 µM)
MIC50 (Salmonella enteritidis): 0.03 µg/mL (≈ 0.0704 µM)
MIC90 (Salmonella enteritidis): 0.125 µg/mL (≈ 0.293 µM)
MIC50 [12]: 2 µg/mL (≈ 4.69 µM)
MIC90 [12]: 4 µg/mL (≈ 9.38 µM)
